According to ChEMBL document CHEMBL1156853, “Structure-function relationships and crystal structures of the vitamin D receptor bound 2 alpha-methyl-(20S,23S)- and 2 alpha-methyl-(20S,23R)-epoxymethano-1 alpha,25-dihydroxyvitamin D3” (J Med Chem, 2010):
Active and inactive are the calls of the source. The rule behind the calls is not given here.

Assays:
HL-60 [1] = assay: Induction of cell differentiation in human HL60 cells assessed as CD11c and CD14 expression at 0.1 nM after 96 hrs relative to untreated control; format: functional
Procedure, shortened: (§1)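 HL60 cells plated at 4 × 10^5 cells/mL in RPMI/10% FCS at 37 °C and treated 96 h, with 0.7% ethanol control. Stained with PE-anti-CD11c and FITC-anti-CD14, and Topro-3 added to exclude dead cells. Flow cytometry counted the CD11c/CD14 double-positive subpopulation. Representative of three experiments.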

HL-60 [2] = assay: Antiproliferative activity against human HL60 cells at 0.1 nM after 96 hrs; format: functional, cell-based
Procedure, shortened: (§2)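 HL60 cells grown in RPMI with 10% fetal calf serum at 37 °C without CO2. Plated at 4 × 10^5 cells/mL and exposed 96 h to various ligand concentrations, with 0.7% ethanol as control. Cells then counted; mean ± SEM.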

[3] = molecular target: T1, Vitamin D3 receptor (Homo sapiens) (UniProt P11473); assay: Binding affinity to human VDR ligand binding domain assessed as SRC1 peptide binding dissociation constant by fluorescence anisotrophy relative to 1-alpha,25(OH)(2)D(3)
T1 sequence (whole entry): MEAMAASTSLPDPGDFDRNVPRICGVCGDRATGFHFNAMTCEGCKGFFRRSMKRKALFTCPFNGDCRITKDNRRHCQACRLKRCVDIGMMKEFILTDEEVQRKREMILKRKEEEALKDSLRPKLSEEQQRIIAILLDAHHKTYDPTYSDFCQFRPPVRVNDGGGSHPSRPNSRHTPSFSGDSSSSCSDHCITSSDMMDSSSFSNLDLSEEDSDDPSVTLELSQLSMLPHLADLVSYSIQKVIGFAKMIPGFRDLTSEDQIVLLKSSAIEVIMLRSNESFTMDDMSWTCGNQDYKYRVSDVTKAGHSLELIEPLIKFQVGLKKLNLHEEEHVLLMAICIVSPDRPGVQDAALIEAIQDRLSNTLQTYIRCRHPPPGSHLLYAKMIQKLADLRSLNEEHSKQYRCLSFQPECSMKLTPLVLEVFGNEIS
Procedure, shortened: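 Steady-state fluorescence anisotropy at 20 °C. Kd obtained from anisotropy values of free peptide, peptide at each protein concentration and plateau. Representative of three experiments.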

HL-60 [4] = assay: Antiproliferative activity against human HL60 cells after 96 hrs; format: functional, cell-based; procedure, shortened: as §2
Mus musculus = assay: Toxicity in C57BL/6J mouse assessed as increase in serum calcium level at 0.1 ug/kg, ip administered every 2 days for 3 weeks; format: organism-based; settings: in vivo, 0.0001 mg/kg
Procedure, shortened: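 Male C57BL/6J mice, 6-7 weeks old, 6-7 per group. Ligand in sesame oil given ip at 0.1 μg/kg every second day for 3 weeks; vehicle controls received sesame oil. Serum calcium measured weekly after a 3 h fast, by clinical analyzer kit. Mean ± SEM.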

HL-60 [5] = assay: Induction of cell differentiation in human HL60 cells assessed as CD11c and CD14 expression after 96 hrs; format: functional, cell-based; procedure, shortened: as §1
[6] = molecular target: T1, Vitamin D3 receptor (Homo sapiens); assay: Agonist activity at GAL4 tagged human VDR ligand binding domain expressed in MCF7 cells assessed as receptor transactivation at 1 nM by luciferase reporter gene assay relative to 2alpha-methyl-(20S,23S)-epoxymethano-1 alpha,25-dihydroxyvitamin D(3); format: cell-based
Procedure, shortened: (§3)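 Gal4 DBD fused to human VDR LBD (90-427). MCF-7 cells seeded at 10^5 per well and grown overnight in phenol red-free DMEM with 10% charcoal-treated FCS and insulin. Transfected (jetPEI) with Gal4-VDR, ptk-LUC reporter and β-galactosidase plasmid. Ligand or solvent added 10 h later in phenol red-free DMEM/10% FCS. Luciferase read 24 h after stimulation and normalized to β-galactosidase. Triplicates, at least three experiments.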

[7] = molecular target: T1, Vitamin D3 receptor (Homo sapiens); assay: Agonist activity at GAL4 tagged human VDR ligand binding domain expressed in MCF7 cells assessed as receptor transactivation at 5 nM by luciferase reporter gene assay relative to 2alpha-methyl-(20S,23S)-epoxymethano-1 alpha,25-dihydroxyvitamin D(3); format: cell-based; procedure, shortened: as §3
[8] = molecular target: T1, Vitamin D3 receptor (Homo sapiens); assay: Agonist activity at GAL4 tagged human VDR ligand binding domain expressed in MCF7 cells assessed as receptor transactivation at 0.1 nM by luciferase reporter gene assay relative to 2alpha-methyl-(20S,23S)-epoxymethano-1 alpha,25-dihydroxyvitamin D(3); format: cell-based; procedure, shortened: as §3
[9] = molecular target: T1, Vitamin D3 receptor (Homo sapiens); assay: Agonist activity at GAL4 tagged human VDR ligand binding domain expressed in MCF7 cells assessed as receptor transactivation at 0.1 nM by luciferase reporter gene assay relative to (20S,23S)-epoxymethano-1 alpha,25-dihydroxyvitamin D(3); format: cell-based; procedure, shortened: as §3
[10] = molecular target: T1, Vitamin D3 receptor (Homo sapiens); assay: Agonist activity at GAL4 tagged human VDR ligand binding domain expressed in MCF7 cells assessed as receptor transactivation at 5 nM by luciferase reporter gene assay relative to 1-alpha,25(OH)(2)D(3); format: cell-based; procedure, shortened: as §3
[11] = molecular target: T1, Vitamin D3 receptor (Homo sapiens); assay: Agonist activity at GAL4 tagged human VDR ligand binding domain expressed in MCF7 cells assessed as receptor transactivation at 0.1 nM by luciferase reporter gene assay relative to 1-alpha,25(OH)(2)D(3); format: cell-based; procedure, shortened: as §3

| fold change (FC) [3] | Activity [6] | Activity [7] | Activity [8] | fold change (FC) [9] | Activity [10] | fold change (FC) [11] | SMILES | Activity (HL-60 [1]) | Activity (HL-60 [2]) | Activity (HL-60 [4]) | Activity (Mus musculus) | Activity (HL-60 [5]) | fold change (FC) (HL-60 [1]) |
| --- | --- | --- | --- | --- | --- | --- | --- | --- | --- | --- | --- | --- | --- |
| – | – | – | – | – | – | – | C=C1/C(=C\C=C2/CCC[C@]3(C)[C@@H]([C@H](C)CCCC(C)(C)O)CC[C@@H]23)C[C@@H](O)C[C@@H]1O | inactive | inactive | – | – | – | – |
| 3.2 | – | – | – | – | – | – | C=C1/C(=C\C=C2/CCC[C@]3(C)[C@@H]([C@@H]4C[C@H](CC(C)(C)O)CO4)CC[C@@H]23)C[C@@H](O)[C@H](C)[C@@H]1O | inactive | inactive | Dose-dependent effect | Non-toxic | Dose-dependent effect | – |
| 1.7 | – | – | – | – | – | – | C=C1/C(=C\C=C2/CCC[C@]3(C)[C@@H]([C@@H]4C[C@H](CC(C)(C)O)CO4)CC[C@@H]23)C[C@@H](O)C[C@@H]1O | inactive | inactive | Dose-dependent effect | – | Dose-dependent effect | – |
| 0.9 | 42% | 73% | 26% | – | – | – | C=C1/C(=C\C=C2/CCC[C@]3(C)[C@@H]([C@@H]4C[C@@H](CC(C)(C)O)CO4)CC[C@@H]23)C[C@@H](O)C[C@@H]1O | inactive | inactive | – | Toxic | – | – |
| 1.3 | – | – | – | 3.8 | Active | 13 | C=C1/C(=C\C=C2/CCC[C@]3(C)[C@@H]([C@@H]4C[C@@H](CC(C)(C)O)CO4)CC[C@@H]23)C[C@@H](O)[C@H](C)[C@@H]1O | Active | Active | – | Toxic | – | 10 |
